Data taken from publication PMC6911266 (Nature, 2019).
Changes are numbered by the printed parent chain. Several values for one entry are separate records, joined by “and”; a condition that tells them apart may be missing. Identical values can stand only once. Like-named read-outs stand apart in the source and are kept apart here.

Legend:
PfCRT 7G8+C289A = molecular target: T1, PfCRT 7G8+C289A (Plasmodium falciparum, UniProt W7FI62, C289A); assay: Transport; assay type: biochemical; conditions: read-out: IC50 (concentration yielding half-maximal reduction of [3H]-CQ transport); 100 nM [3H]-CQ, 1 min
T1 sequence (W7FI62 1-424 C289A): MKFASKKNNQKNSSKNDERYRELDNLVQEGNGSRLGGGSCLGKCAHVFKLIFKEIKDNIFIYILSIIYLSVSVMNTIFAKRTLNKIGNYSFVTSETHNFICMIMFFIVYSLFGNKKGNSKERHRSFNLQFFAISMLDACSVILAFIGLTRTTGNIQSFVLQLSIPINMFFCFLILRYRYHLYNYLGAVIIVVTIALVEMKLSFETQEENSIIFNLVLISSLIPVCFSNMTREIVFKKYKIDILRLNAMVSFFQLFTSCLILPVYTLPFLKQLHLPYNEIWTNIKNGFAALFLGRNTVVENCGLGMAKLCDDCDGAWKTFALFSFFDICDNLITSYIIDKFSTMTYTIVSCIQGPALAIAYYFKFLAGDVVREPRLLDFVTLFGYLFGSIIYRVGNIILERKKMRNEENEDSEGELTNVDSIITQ
Procedure, shortened: (§1)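 Proteoliposomes with the PfCRT variant (40 ng PfCRT per assay) have a lumen of 100 mM KPi, pH 7.5, with 2 mM β-mercaptoethanol. They are diluted into 100 mM Tris/Mes, pH 5.5, with 100 nM [3H]-CQ (5.45 Ci/mmol) and increasing β-mercaptoethanol, and uptake runs for 1 min. Values are corrected for mock uptake on nitrocellulose filters and for control liposomes lacking PfCRT. IC50 is the β-mercaptoethanol concentration halving transport.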

PfCRT 7G8 [1] = molecular target: T2, PfCRT 7G8 (Plasmodium falciparum, UniProt W7FI62); assay type: biochemical
T2 sequence (W7FI62 1-424): T1 sequence (W7FI62 1-424 C289A) with A289C

PfCRT 7G8+C301A = molecular target: T3, PfCRT 7G8+C301A (Plasmodium falciparum, UniProt W7FI62, C301A); assay: Transport; assay type: biochemical
T3 sequence (W7FI62 1-424 C301A): T1 sequence (W7FI62 1-424 C289A) with A289C, C301A
Procedure, shortened: as §1

PfCRT 7G8 [2] = molecular target: T2, PfCRT 7G8; assay: Scintillation proximity assay; assay type: binding; conditions: for competition of [3H]-Arg binding (in words): 125 nM [3H]-Arg, 1 μM CQ or PPQ, 0.1 μM amodiaquine, 1 mM Arg, Lys or Leu
[3] = system: P. falciparum 7G8^7G8+F145I parasite line; assay: Parasite drug susceptibility assay; assay type: cell-based, Plasmodium falciparum; conditions: 72 h, asynchronous asexual blood stages
Procedure, shortened: (§2)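 Asynchronous asexual blood-stage parasites were seeded at 0.3% parasitemia and 1% hematocrit into 2-fold, 10-point test compound dilutions. Incubation was 72 h at 37°C under 5% O2/5% CO2/90% N2. Final parasitemia was read by flow cytometry. IC50 came from nonlinear regression, 4 independent assays in duplicate, with two-tailed Mann-Whitney U tests.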

[4] = system: P. falciparum WT (3D7) parasite line; assay: Parasite drug susceptibility assay; assay type: cell-based, Plasmodium falciparum; conditions: 72 h, asynchronous asexual blood stages
Procedure, shortened: as §2

[5] = system: P. falciparum Dd2^Dd2 parasite line; assay: Parasite drug susceptibility assay; assay type: cell-based, Plasmodium falciparum; conditions: 72 h, asynchronous asexual blood stages
Procedure, shortened: as §2

[6] = system: P. falciparum 7G8^7G8 parasite line; assay: Parasite drug susceptibility assay; assay type: cell-based, Plasmodium falciparum; conditions: 72 h, asynchronous asexual blood stages
Procedure, shortened: as §2

[7] = system: P. falciparum 7G8^7G8+C350R parasite line; assay: Parasite drug susceptibility assay; assay type: cell-based, Plasmodium falciparum; conditions: 72 h, asynchronous asexual blood stages
Procedure, shortened: as §2

[8] = substrate: N=C(N)NCCC[C@H](N)C(=O)O; assay: cells, lysate or membranes named
[9] = molecular target: T4, Plasmodium falciparum chloroquine resistance transporter PfCRT, 7G8 isoform (Plasmodium falciparum (isolate 7G8), UniProt W7FI62); assay: radioligand binding
[10] = molecular target: T4, Plasmodium falciparum chloroquine …; assay: radioligand binding; remark: listed apart in the source
[11] = molecular target: T4, Plasmodium falciparum chloroquine …; assay: radioligand binding; remark: listed apart in the source
[12] = read-out: IC50 (concentration yielding half-maximal reduction of [3H]-CQ transport), 100 nM [3H]-CQ, 1 min

Which IC50 (PfCRT 7G8+C289A) does the source give for `OCCS` [β-mercaptoethanol] here?
The IC50 was 2580 ± 390 µM.

What about the IC50 (PfCRT 7G8 [1]; [12]) of the same molecule?
Its IC50 is 1240 ± 140 µM.

And the “remaining [3H]-CQ transport activity” value (PfCRT 7G8+C301A; compared to the activity in the absence of the reducing agent)?
The value was 60.2 ± 8.2%.

What about the IC50 (PfCRT 7G8+C301A; [12]) of the same molecule?
The IC50 was 4170 ± 160 µM.

How did the “competition of [3H]-Arg binding (in words)” value (“competition” below) (PfCRT 7G8 [2]) turn out when `NCCCC[C@H](N)C(=O)O` [lysine] was run?
The value was “effectively competed”.

Which “competition” value (PfCRT 7G8 [2]) does the source give for `N=C(N)NCCC[C@H](N)C(=O)O` [Arg, arginine] here?
Its value is “effectively competed”.

What about the EC50 (PfCRT 7G8 [2]; half-maximal binding constant (EC50) of [3H]-Arg binding, SPA, isotopic dilution of 125 nM [3H]-Arg with non-radiolabeled Arg) of the same molecule?
The EC50 was ~400 µM and 397 µM.

And the “Vmax, transport in proteoliposomes” value (PfCRT 7G8 [1]; initial rates over 3 s, Michaelis-Menten fit)?
Its value is 190 nmol/mg/min.

And the “time course of uptake (in words)” value (PfCRT 7G8 [1]; pH gradient 5.5–7.5 and membrane potential (valinomycin))?
Its value is “maximal within one minute”.

For `COc1ccc(CCN(C)CCCC(C#N)(c2ccc(OC)c(OC)c2)C(C)C)cc1OC` (stereo not drawn) [verapamil], which “inhibition of [3H]-CQ and [3H]-Arg uptake (in words)” value (PfCRT 7G8 [1]) is on record?
Its value is “partial to strong inhibition”.

`CCN(CC)Cc1cc(Nc2ccnc3cc(Cl)ccc23)ccc1O` [amodiaquine] was tested. Which “competition” value (PfCRT 7G8 [2]) did it give?
The value was “effectively competed”.

With `CCNCCCC(C)Nc1ccnc2cc(Cl)ccc12` (stereo not drawn) [md-CQ, monodesethyl-chloroquine] as the molecule, how does the IC50 [3] read?
Its IC50 is 0.0478 ± 0.0025 µM.

What about the IC50 [4] of the same molecule?
Its IC50 is 0.0486 ± 0.0031 µM.

What about the IC50 [5] of the same molecule?
The IC50 was 1.8 ± 0.199 µM.

What about the IC50 [6] of the same molecule?
Its IC50 is 0.919 ± 0.125 µM.

What about the IC50 [7] of the same molecule?
Its IC50 is 0.0365 ± 0.002 µM.

B1: PfCRT 7G8 (Plasmodium falciparum 7G8) (protein)
chain: T1 sequence (W7FI62 1-424 C289A) with A289C
Which Km [8] does the source give for B1 here?
The Km was 1.30 ± 0.20 µM.

What about the Vmax [8] of the same molecule?
The Vmax was 189.2 ± 9.1 nmol/mg/min.

B2: Fab CTC (Fab, V domains shown)
VH: EVQLVESGGGLVQPGGSLRLSCAASGFNVSYSYIHWVRQAPGKGLEWVASIYPYSGYTSYADSVKGRFTISADTSKNTAYLQMNSLRAEDTAVYYCARYGSNYSFWYRGSSVTYAIDYWGQGTLVTVSS
VL: DIQMTQSPSSLSASVGDRVTITCRASQSVSSAVAWYQQKPGKAPKLLIYSASSLYSGVPSRFSGSRSGTDFTLTISSLQPEDFATYYCQQSSTWPITFGQGTKVEIK
For B2, which IC50 [9] is on record?
Its IC50 is 0.2 µM.

What about the IC50 [10] of the same molecule?
The IC50 was 0.15 µM.

And the IC50 [11]?
The IC50 was 0.18 µM.
